These results are taken from ChEMBL document CHEMBL1275556, “High prevalence of plasmid-mediated quinolone resistance genes qnr and aac(6')-Ib-cr in clinical isolates of Enterobacteriaceae from nine teaching hospitals in China” (2008).

Values after ≈ are worked out from the molar mass of the structure shown.

In test [1] the test system is Citrobacter freundii. Kind of test: Antimicrobial activity against aac(6')-Ib-cr-positive Citrobacter freundii PU55 harboring GyrA T83I, ParC S80I mutant, wild-type GyrB, qnrA genes by agar dilution method. The test is classed as functional. Summed up: (§1)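 MICs were determined by the CLSI agar dilution method (M7-A7) and interpreted against CLSI M100-S17 breakpoints.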

In test [2] the test system is Enterobacter cloacae. Description: Antimicrobial activity against aac(6')-Ib-cr-negative Enterobacter cloacae SH39 harboring GyrA S83I, ParC S80I mutant, wild-type GyrB and qnrA genes by agar dilution method. It counts as functional.
Test [3] concerns Klebsiella pneumoniae. Kind of test: Antimicrobial activity against aac(6')-Ib-cr-positive Klebsiella pneumoniae SY26 harboring GyrA S83I, ParC S80I mutant, wild-type GyrB and qnrB genes by agar dilution method. It counts as functional. Summed up: (§2)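 MICs were determined on clinical isolates by CLSI agar dilution (M7-A7) and interpreted against CLSI M100-S17 breakpoints.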
In test [4] the test system is Klebsiella pneumoniae. Kind of test: Antimicrobial activity against aac(6')-Ib-cr-positive Klebsiella pneumoniae SY26 harboring GyrA S83I, ParC S80I mutant, wild-type GyrB and qnrB genes by agar dilution method in presence of clavulanic acid. It counts as functional. Summed up: (§3)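 MICs measured by CLSI agar dilution (M7-A7) and interpreted against CLSI M100-S17 breakpoints. Strains were clinical Enterobacteriaceae isolates or the azide-resistant E. coli J53 recipient.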

Test [5] has as its system Enterobacter cloacae. Description: Antimicrobial activity against aac(6')-Ib-cr-negative Enterobacter cloacae WH42T harboring qnrA gene by agar dilution method in presence of clavulanic acid. The test is classed as functional. An outline of the steps:
(§4)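 Transconjugants came from conjugation of qnr and/or aac(6')-Ib-cr-carrying donors with azide-resistant E. coli J53. […] MICs were determined by CLSI agar dilution (M7-A7) and interpreted by M100-S17.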

In test [6] the test system is Klebsiella pneumoniae. Kind of test: Antimicrobial activity against aac(6')-Ib-cr-positive Klebsiella pneumoniae WH99 harboring wild-type GyrA, ParC, GyrB and qnrB genes by agar dilution method. The test is classed as functional. Summed up:
as §2

For test [7], the system named is Escherichia coli. Kind of test: Antimicrobial activity against Escherichia coli J53 harboring wild-type GyrA, ParC, GyrB genes by agar dilution method.
Test [8] has as its system Escherichia coli. Kind of test: Antimicrobial activity against aac(6')-Ib-cr-positive Escherichia coli FJ3 harboring GyrA S83L, ParC S80R mutant, wild-type GyrB and qnrB genes by agar dilution method. It counts as functional. An outline of the steps: as §1
Test [9] has as its system Escherichia coli. Kind of test: Antimicrobial activity against aac(6')-Ib-cr-positive Escherichia coli FJ3T harboring wild-type GyrA, ParC, GyrB and qnrB genes by agar dilution method.
Test [10] deals with Escherichia coli. Kind of test: Antimicrobial activity against aac(6')-Ib-cr-positive Escherichia coli FJ3T harboring wild-type GyrA, ParC, GyrB and qnrB genes by agar dilution method in presence of clavulanic acid. It counts as functional. An outline of the steps:
as §4

Test [11] relates to Enterobacter cloacae. Kind of test: Antimicrobial activity against aac(6')-Ib-cr-negative Enterobacter cloacae FJ61 harboring GyrA S83I, GyrA D87A, ParC S80I mutant, wild-type GyrB and qnrS genes by agar dilution method. The test is classed as functional.
Test [12] has as its system Enterobacter cloacae. Kind of test: Antimicrobial activity against aac(6')-Ib-cr-positive Enterobacter cloacae FJ63T harboring qnrS gene by agar dilution method in presence of clavulanic acid. The test is classed as functional. An outline of the steps:
as §4

For test [13], the system named is Klebsiella pneumoniae. Kind of test: Antimicrobial activity against aac(6')-Ib-cr-positive Klebsiella pneumoniae GZ40T harboring qnrB gene by agar dilution method in presence of clavulanic acid. It counts as functional. An outline of the steps: as §4
Test [14] relates to Enterobacter cloacae. Description: Antimicrobial activity against aac(6')-Ib-cr-negative Enterobacter cloacae GZ51 harboring qnrA gene by agar dilution method in presence of clavulanic acid. It counts as functional. An outline of the steps:
(§5)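 MICs were determined by CLSI agar dilution (M7-A7) and interpreted by CLSI M100-S17 breakpoints. The curator's line names the β-lactamase inhibitor added.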

Test [15] has as its system Citrobacter freundii. Description: Antimicrobial activity against aac(6')-Ib-cr-positive Citrobacter freundii JN1T by agar dilution method in presence of clavulanic acid. It counts as functional. Summed up:
as §4

The test system of test [16] is Klebsiella pneumoniae. Description: Antimicrobial activity against aac(6')-Ib-cr-positive Klebsiella pneumoniae JN41 harboring GyrA S83I, ParC S80I mutant, wild-type GyrB and qnrB genes by agar dilution method. The test is classed as functional. Summed up: as §2
Test [17] concerns Citrobacter freundii. Description: Antimicrobial activity against aac(6')-Ib-cr-positive Citrobacter freundii PU55T harboring wild-type GyrA, ParC, GyrB and qnrA genes by agar dilution method in presence of Tazobactam. The test is classed as functional. An outline of the steps:
as §1

Test [18] deals with Klebsiella pneumoniae. Kind of test: Antimicrobial activity against aac(6')-Ib-cr-positive Klebsiella pneumoniae SY26 harboring GyrA S83I, ParC S80I mutant, wild-type GyrB and qnrB genes by agar dilution method in presence of Tazobactam. The test is classed as functional. Summed up: as §3
Test [19] concerns Klebsiella pneumoniae. Description: Antimicrobial activity against aac(6')-Ib-cr-positive Klebsiella pneumoniae SY26T harboring wild-type GyrA, ParC, GyrB and qnrB genes by agar dilution method in presence of Tazobactam. It counts as functional. Summed up: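 Transconjugants were made by conjugating a qnr/aac(6')-Ib-cr donor with azide-resistant E. coli J53. Selection used Trypticase soy agar with sodium azide 150 µg/ml and sulfamethoxazole 180 µg/ml. […] MICs were read by CLSI agar dilution (M7-A7) and interpreted per M100-S17.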

The test system of test [20] is Enterobacter cloacae. Description: Antimicrobial activity against aac(6')-Ib-cr-negative Enterobacter cloacae WH42T harboring qnrA gene by agar dilution method in presence of Tazobactam. It counts as functional. An outline of the steps:
as §1

In test [21] the test system is Escherichia coli. Kind of test: Antimicrobial activity against aac(6')-Ib-cr-positive Escherichia coli FJ3T harboring wild-type GyrA, ParC, GyrB and qnrB genes by agar dilution method in presence of Tazobactam. The test is classed as functional. Summed up: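 Transconjugants came from conjugation of qnr and/or aac(6')-Ib-cr donors into azide-resistant E. coli J53. […] MICs were measured by CLSI agar dilution (M7-A7) and interpreted per M100-S17.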

Test [22] concerns Enterobacter cloacae. Description: Antimicrobial activity against aac(6')-Ib-cr-negative Enterobacter cloacae FJ61 harboring GyrA S83I, GyrA D87A, ParC S80I mutant, wild-type GyrB and qnrS genes by agar dilution method in presence of Tazobactam. The test is classed as functional. An outline of the steps:
as §1

For test [23], the system named is Enterobacter cloacae. Description: Antimicrobial activity against aac(6')-Ib-cr-negative Enterobacter cloacae FJ61T harboring qnrS gene by agar dilution method in presence of Tazobactam. It counts as functional. Summed up:
as §1

The subject of test [24] is Klebsiella pneumoniae. Description: Antimicrobial activity against aac(6')-Ib-cr-positive Klebsiella pneumoniae GZ40T harboring qnrB gene by agar dilution method in presence of Tazobactam. The test is classed as functional. Summed up: as §1
Test [25] has as its system Citrobacter freundii. Description: Antimicrobial activity against aac(6')-Ib-cr-positive Citrobacter freundii JN1 harboring GyrA T83I, ParC S80I mutant, wild-type GyrB and qnrA genes by agar dilution method in presence of Tazobactam. It counts as functional. An outline of the steps: as §5
In test [26] the test system is Citrobacter freundii. Description: Antimicrobial activity against aac(6')-Ib-cr-positive Citrobacter freundii JN1T by agar dilution method in presence of Tazobactam. The test is classed as functional. Summed up:
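MIC by CLSI agar dilution (M7-A7), with categories interpreted per CLSI M100-S17.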

Test [27] concerns Citrobacter freundii. Kind of test: Antimicrobial activity against aac(6')-Ib-cr-negative Citrobacter freundii JN64 harboring GyrA T83I, wild-type ParC, GyrB and qnrA genes by agar dilution method in presence of Tazobactam. The test is classed as functional. Summed up:
as §1

The test system of test [28] is Citrobacter freundii. Description: Antimicrobial activity against aac(6')-Ib-cr-positive Citrobacter freundii JS33 harboring GyrA T83I mutant, wild-type ParC, GyrB, qnrA and qnrB genes by agar dilution method in presence of Tazobactam. It counts as functional. Summed up:
as §1

Test [29] deals with Citrobacter freundii. Kind of test: Antimicrobial activity against aac(6')-Ib-cr-positive Citrobacter freundii JS33T harboring qnrA gene by agar dilution method in presence of Tazobactam. It counts as functional. An outline of the steps: as §1

As to `CO/N=C(\C(=O)N[C@@H]1C(=O)N2C(C(=O)O)=C(COC(C)=O)CS[C@H]12)c1csc(N)n1` [CEFOTAXIME], the minimal inhibitory concentration (MIC) against Citrobacter freundii [1] was 128 µg/mL (≈ 281 µM); against Enterobacter cloacae [2], 4 µg/mL (≈ 8.78 µM); against Klebsiella pneumoniae [3] it was 8 µg/mL (≈ 17.6 µM); in the test with Klebsiella pneumoniae [4], 8 µg/mL; in the test on Enterobacter cloacae [5], 0.032 µg/mL; in the test with Klebsiella pneumoniae [6], 32 µg/mL (≈ 70.3 µM). For the same compound, the MIC with Escherichia coli [7] amounted to 0.032 µg/mL (≈ 0.0703 µM); in the test on Escherichia coli [8], 128 µg/mL (≈ 281 µM); against Escherichia coli [9], 64 µg/mL (≈ 141 µM); in the test with Escherichia coli [10] it was 0.032 µg/mL; in the test with Enterobacter cloacae [11] it was 256 µg/mL (≈ 562 µM); in the test with Enterobacter cloacae [12], 0.032 µg/mL. Besides, the MIC in the test on Klebsiella pneumoniae [13] amounted to 0.032 µg/mL; in the test with Enterobacter cloacae [14] it was 32 µg/mL; in the test on Citrobacter freundii [15], 0.032 µg/mL; with Klebsiella pneumoniae [16] it was 32 µg/mL (≈ 70.3 µM).

As to `CCN1CCN(C(=O)N[C@@H](C(=O)N[C@@H]2C(=O)N3[C@@H]2SC(C)(C)[C@@H]3C(=O)O)c2ccccc2)C(=O)C1=O` [PIPERACILLIN], the MIC in the test on Citrobacter freundii [17] is 4 µg/mL; in the test on Klebsiella pneumoniae [18], 16 µg/mL; in the test with Klebsiella pneumoniae [19], 2 µg/mL; in the test with Enterobacter cloacae [20], 1 µg/mL; with Escherichia coli [21], 1 µg/mL; with Enterobacter cloacae [22], 8 µg/mL. Further, the MIC in the test with Enterobacter cloacae [23] was 1 µg/mL; with Klebsiella pneumoniae [24], 1 µg/mL; in the test with Citrobacter freundii [25], 16 µg/mL; in the test on Citrobacter freundii [26], 2 µg/mL; with Citrobacter freundii [27] it was above 256 µg/mL; with Citrobacter freundii [28] it was 8 µg/mL. Moreover, the MIC with Citrobacter freundii [29] was determined as 4 µg/mL.
